Screening results from PubChem.
Rows were chosen to be rich in hits. Some 2.8% of all compounds tested hit in one or more screens of this group.
PAFAH2 FP inh: inhibitors of human PAFAH2; recombinant PAFAH2, FP-rhodamine activity probe, fluorescence polarization; inhibition, % at 3.39 µM; 340,000 compounds, 0.99% hits; AID 492956;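 active means inhibition above the mean over all tested compounds plus 3 SD, cut at about 30% in these data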;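 further: inhibitors block probe labeling of enzyme so polarization drops; 0% = enzyme with DMSO and 100% = wells lacking PAFAH2 protein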
PAFAH1B3 FP inh: inhibitors of human PAFAH1B3. inhibition, % at 3.39 µM. recombinant PAFAH1B3, FP-rhodamine probe, fluorescence polarization. 340,000 compounds, 0.28% hits. AID 492972;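 active means inhibition above the screen-wide average of all tested compounds plus 3 SD, cut at about 25% in these data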;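 further: 0% = enzyme with DMSO only and 100% = wells lacking PAFAH1B3 protein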
Target sequence (Q15102 whole entry, looked up): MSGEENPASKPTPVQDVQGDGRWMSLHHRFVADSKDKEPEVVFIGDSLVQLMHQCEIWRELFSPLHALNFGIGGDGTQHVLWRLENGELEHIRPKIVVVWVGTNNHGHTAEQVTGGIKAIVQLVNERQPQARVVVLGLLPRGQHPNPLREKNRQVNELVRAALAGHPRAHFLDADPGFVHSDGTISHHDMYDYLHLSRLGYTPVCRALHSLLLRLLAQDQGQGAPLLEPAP
pPAFAH inh: pPAFAH (human) enzyme inhibition | recombinant pPAFAH, FP-rhodamine probe fluorescence polarization | Q13093 | inhibition, % at 3.39 µM | 330,000 compounds, 1.5% hits;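 active means inhibition above the mean inhibition across the screen plus 3 SD, cut at about 25% in these data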;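 further: inhibitors block binding of the rhodamine activity-based probe so polarization drops; 0% = enzyme with DMSO and 100% = wells lacking pPAFAH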
ABHD4 inh: inhibits mouse alpha/beta hydrolase domain 4; inhibition, % at 8.92 µM; purified mABHD4, FP-Rh probe fluorescence polarization; 370,000 compounds, 0.54% hits; Q8VD66;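 active means inhibition exceeding the mean over every tested compound plus 3 SD, cut at about 30% in these data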;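 further: 0% = plate median of compound wells and 100% = S159A mutant with DMSO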
Target sequence (Q8VD66 whole entry, looked up, the tested form may be a part): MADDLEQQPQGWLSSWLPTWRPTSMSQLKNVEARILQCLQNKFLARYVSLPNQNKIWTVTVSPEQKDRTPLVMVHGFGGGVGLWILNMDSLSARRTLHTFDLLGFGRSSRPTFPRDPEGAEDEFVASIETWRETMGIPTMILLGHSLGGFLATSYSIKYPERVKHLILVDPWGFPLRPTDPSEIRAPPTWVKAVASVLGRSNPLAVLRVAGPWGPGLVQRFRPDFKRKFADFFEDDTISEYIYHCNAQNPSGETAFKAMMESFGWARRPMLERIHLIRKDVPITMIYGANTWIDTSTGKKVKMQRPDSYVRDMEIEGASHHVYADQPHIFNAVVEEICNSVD
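Test system: mABHD4 protein | Buffer or medium: HEPES pH 7.0 buffer, 150 mM NaCl, 0.01% Pluronic F-127 | Probe or stimulus: FP-Rh fluorescent activity-based probe, added after compound pre-incubation | Timing: Pre-incubation 45 min, probe exposure 60 min, at 25 °C | Technique: Fluorescence polarization, excitation 525 nm, emission 598 nm, BODIPY TMR filters | Repeats: Single well per compound (singlicate)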
PAFAH1B2 FP inh: blocks human PAF acetylhydrolase 1b catalytic subunit 2; P68402; recombinant PAFAH1B2, FP-rhodamine activity probe, fluorescence polarization; inhibition, % at 3.39 µM; 340,000 compounds, 1.2% hits;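 active means inhibition above the mean of all tested compounds plus 3 SD, cut at about 24% in these data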;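 further: 0% = enzyme with DMSO and 100% = wells lacking PAFAH1B2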
HTRA1 inhibitor: HTRA1 (human) protease inhibition; AID 504803; 340,000 compounds, 0.5% hits; recombinant HTRA1, FP-rhodamine activity-based probe, fluorescence polarization; inhibition, % at 5.96 µM; in the data active means inhibition above about 36%;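 further: 0% = enzyme with DMSO and 100% = wells lacking enzyme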
PAFAH2 confirm: PAFAH2 (human) inhibition, confirmed; 2,300 compounds, 65% hits; inhibition, % at 3.39 µM; recombinant PAFAH2, FP-rhodamine activity probe, fluorescence polarization; AID 493030; shares compounds with PAFAH2 FP inh;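 active means mean inhibition over three repeats above a set limit taken from the earlier primary screen, cut at about 30% in these data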;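 further: inhibitor blocks binding of rhodamine activity probe so polarization falls; 0% = enzyme with DMSO and 100% = wells lacking PAFAH2 protein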
* = called active by the depositor; . = no result given; + = active, no number.

SMILES	PAFAH2 FP inh	PAFAH1B3 FP inh	pPAFAH inh	ABHD4 inh	PAFAH1B2 FP inh	HTRA1 inhibitor	PAFAH2 confirm
O=C(Cc1ccccc1)N1CCC(Oc2cccnc2)CC1	.	.	.	0	.	.	.
O=C(OCc1nc2ccccc2c(=O)[nH]1)c1cccs1	42*	1	2	-3	-5	9	29
O=C(CNc1ccc(Cl)c(C(F)(F)F)c1)N1CCN(S(=O)(=O)c2ccccc2)CC1	45*	1	.	-11	1	-15	25
CC1(C)CC(=O)C/C(=N/NC(=O)COc2ccc3ccccc3c2Br)C1	30*	4	8	-8	9	-6	16
N/C(Cc1ccc([N+](=O)[O-])cc1)=N\OC(=O)c1ccco1	39*	1	1	2	7	3	37*
COc1ccc(C(=O)OCC(=O)Nc2cc(S(=O)(=O)N3CCOCC3)ccc2N2CCCC2)cc1	38*	5	14	0	2	-3	33*
COc1cc2c(cc1NC(=O)CSc1nnc(-c3ccccn3)n1-c1ccccc1)oc1ccccc12	.	.	.	4	.	.	.
COc1ccc(C(=O)OCC(=O)Nc2cc(C)c(C)cc2[N+](=O)[O-])cc1	39*	-2	4	0	-1	-2	32*
O=C(C#Cc1ccccc1)Nc1ccccc1F	-5	4	0	-4	2	-1	.
CC(C)CNC(=O)COC(=O)c1n[nH]c2ccccc12	56*	7	1	0	4	0	39*
O=C(Cc1c[nH]c2ccccc12)Nc1ccc(Nc2cccnc2)c(-c2ccc(-c3ccccc3)cc2F)c1	.	.	.	19	.	.	.
Cc1ccc2nc(N/N=C\c3ccc([N+](=O)[O-])o3)nc(-c3ccccc3)c2c1	5	5	12	-5	-3	-6	.
O=C(NC1CCCN(C2Cc3ccccc3C2)C1)c1ccc(F)cc1Cl (stereo unspecified)	42*	1	2	6	2	-1	16
COc1ccc(/C=N\NC(=S)SCN2C(=O)C3CCC(C)(C2=O)C3(C)C)cc1 (stereo unspecified)	12	4	7	1	1	-1	.
CSc1ccccc1NC(=O)COC(=O)/C=C/c1ccco1	63*	-12	6	.	4	-3	44*
O=C(NCC1CCCO1)C(Cc1ccccc1)N1C(=O)C2C3C=CC(C4CC34)C2C1=O (stereo unspecified)	43*	5	0	2	2	-7	26
CC(=O)Nc1ccc(C(=O)N/N=C/c2cc(Br)cc(Br)c2O)cc1	9	6	12	5	5	21	.
CC(=O)Oc1cccc(C2C3=C(CC(C)(C)CC3=O)Nc3ccccc3N2C(C)=O)c1 (stereo unspecified)	3	6	-2	5	0	2	.
COCCN1C(=O)C2=C(C1=O)C1N(C)c3ccccc3[C@@]13C[C@@H](CO)N(C(C)=O)C3=N2 (stereo partly specified)	.	.	.	10	.	.	.
Nc1ccc(C(=O)OCC(=O)Nc2ccc3c(c2)OCO3)cc1[N+](=O)[O-]	65*	9	5	3	8	5	49*
CCOc1ccc(C(=O)OCC(=O)NCc2ccco2)cc1OCC	74*	4	10	0	8	-2	46*
Cc1ccc(NC(=O)CSc2nc3ccccc3c(=O)n2CCCC(=O)NCCCN2CCOCC2)cc1C	-10	1	2	-1	-1	-2	.
COC(=O)[C@]12C[C@H](CC(=O)NCC34CC5CC(CC(C5)C3)C4)C(=O)N(CCc3ccc(OC)c(OC)c3)C1=C[C@H](C1CCCC1)O[C@@H]2C	.	.	.	9	.	.	.
N#Cc1ccc(NC(=O)COC(=O)c2ccc(F)c(S(=O)(=O)N3CCOCC3)c2)cc1	48*	10	7	3	1	-2	39*
O=C(CSc1nnc(-c2ccc(Cl)cc2)n1-c1ccccc1)Nc1ccc(Oc2ccccc2)cc1	.	.	.	-4	.	.	.
SMILES	PAFAH2 FP inh	PAFAH1B3 FP inh	pPAFAH inh	ABHD4 inh	PAFAH1B2 FP inh	HTRA1 inhibitor	PAFAH2 confirm
Cc1ccc(N=Nc2c(O)ccc3n[nH]nc23)cc1	30*	2	.	-2	8	-15	23
O=C(COC(=O)c1cccs1)NCC1CCCO1 (stereo unspecified)	35*	0	5	5	3	1	16
Cc1cc(O)c(C=Nc2ccc(N3CCOCC3)cc2)c(C)c1Cl	-1	10	9	11	-1	8	.
Nc1nnc(CC(=O)N/N=C\c2ccc(-c3cccc(Cl)c3)o2)s1	48*	12	16	3	5	-4	19
C[C@H]1[C@@H](OC(=O)Nc2ccc(Br)cc2)CC[C@@]23CCCN2C(=O)CCC[C@@H]13	.	.	.	-1	.	.	.
O=C1OC(C(=O)NCc2ccccc2)Cc2ccccc21 (stereo unspecified)	35*	12	1	3	5	-10	20
CCCC(=O)C1=C(O)C(C(=O)OC)C(C)(C)CC1=Nc1ccc(N)cc1 (stereo unspecified)	0	0	1	-3	0	-1	.
Cc1cc(C)c(-c2cc(NC(=O)COC(=O)c3ccc(NC(=O)CC#N)cc3)n(-c3ccccc3)n2)cc1C	-30	-59	11	-82	-30	-52	.
CC1(C(=O)OCC(=O)Nc2ccccc2)CC1(Cl)Cl (stereo unspecified)	56*	2	4	-7	1	6	51*
O=C(COC(=O)C1CCN(c2ccc(C(F)(F)F)cn2)CC1)NCc1ccc(Cl)cc1Cl	7	0	5	-11	2	-11	.
CC(=O)c1ccc(NC(=O)c2ccc(CNc3c(N4CCCC4)c(=O)c3=O)cc2)cc1	62*	-5	7	0	7	-1	65*
O=C(COC(=O)CC1CCCC1)Nc1ccc(Br)cc1F	47*	-2	22	-1	-1	-3	41*
CC1/C(=N/O)CC(c2ccccc2)NC1c1ccccc1 (stereo unspecified)	3	-5	6	-2	5	-4	.
CN1CCCN(C(=O)C2CCN(c3ncnc4c3sc3cccc(F)c34)CC2)CC1	.	.	.	1	.	.	.
COc1ccc(/C=C\c2nc(=O)c3ccccc3o2)cc1	18	6	.	1	4	3	.
Cc1ccc(NC(=O)CN(C)Cc2cccs2)cc1Cl	5	3	13	1	-1	-14	.
O=C(CCS(=O)(=O)c1ccc(Br)cc1)N1CCN(c2ccc(F)cc2)CC1	39*	9	5	1	10	6	16
Cc1ccc(S(=O)(=O)N2CCOCC2)cc1NC(=O)COC(=O)c1cccnc1Cl	16	-1	9	-11	5	9	.
CCc1ccc(S(=O)(=O)Nc2ccc(-c3ccc4nnc(C)n4n3)cc2)s1	0	0	15	7	8	0	.
O=C(NC1CCCCN(Cc2ccc(Cl)cc2)C1=O)c1cc(-c2ccccc2)no1 (stereo unspecified)	.	.	.	-7	.	.	.
CC(=O)c1ccc(NC(=O)COC(=O)CC2CC3CCC2C3)cc1 (stereo unspecified)	34*	12	22	0	9	-14	14
C=CCN(C(=O)[C@@H](CCCC)[C@@H](O)c1ccc2ccccc2c1)c1ccccc1	.	.	.	-6	.	.	.
